Assay results published in ChEMBL document CHEMBL3745678, “Novel β-Carboline/Hydroxamic Acid Hybrids Targeting Both Histone Deacetylase and DNA Display High Anticancer Activity via Regulation of the p53 Signaling Pathway” (J Med Chem, 2015).
Active and inactive are the calls of the source. The rule behind the calls is not given here.

Experiments:
Mus musculus [1] = assay: Toxicity in BALB/c mouse xenografted with human HCT116 cells assessed as body weight change at 45 mg/kg, ip measured twice per week over 22 days; assay type: organism-based, HCT-116; details: in vivo, 528 h
Mus musculus [2] = assay: Acute toxicity in ICR mouse assessed as death at 468.8 mg/kg, ip measured after 5 to 14 days; assay type: organism-based; details: in vivo
Summary of the method: (§1)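 Female ICR mice, single intraperitoneal injection at 585.9, 468.8, […], 300 or 240 mg/kg, or vehicle control, n = 10 per group. Deaths counted at 1 h, 4 h, daily on days 1-4 and over days 5-14. Eating, drinking, body weight and activity observed for 14 days, with survival (%) taken on day 14. LD50 calculated from mortality.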

Histone deacetylase = assay: Inhibition of HDAC in human HeLa cell nuclear extract using Boc-Lys (Ac)-AMC as substrate after 60 mins by fluorometric analysis; assay type: cell-based
Mus musculus [3] = assay: Acute toxicity in ICR mouse assessed as abnormality in eating at 240 mg/kg, ip measured for 14 days; assay type: organism-based; details: in vivo, 336 h; summary of the method: as §1
SW480 = assay: Antiproliferative activity against human SW480 cells assessed as cell viability after 48 hrs by MTT assay; assay type: functional, cell-based; details: SW480, 48 h
HCT-116 = assay: Induction of caspase-3 cleavage in human HCT116 cells at 1 to 5 uM after 48 hrs by western blot analysis; assay type: functional, cell-based
Summary of the method: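 HCT116 cells treated 48 h with or without compound. Western blots probed for Bax, Bcl-2, cleaved caspase-3 and PARP. Band intensities relative to β-actin by densitometry; means ± SD from three separate experiments.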

LoVo = assay: Antiproliferative activity against human LoVo cells assessed as cell viability after 48 hrs by MTT assay; assay type: functional, cell-based
Mus musculus [4] = assay: Acute toxicity in ICR mouse assessed as abnormality in drinking at 240 mg/kg, ip measured for 14 days; assay type: organism-based; details: in vivo, 336 h; summary of the method: as §1
[5] = Antiproliferative activity against human SW620 cells assessed as cell viability after 48 hrs by MTT assay; assay type: functional, cell-based; details: SW-620, 48 h
Mus musculus [6] = assay: Acute toxicity in ICR mouse assessed as death at 240 to 300 mg/kg, ip measured after 3 days; assay type: organism-based; details: in vivo, 72 h; summary of the method: as §1
[7] = Acute toxicity in ICR mouse assessed as survival rate at 468.8 mg/kg, ip measured on day 14; assay type: organism-based; details: in vivo; summary of the method: as §1
[8] = Acute toxicity in ICR mouse assessed as survival rate at 300 mg/kg, ip measured on day 14; assay type: organism-based; details: in vivo; summary of the method: as §1
[9] = target: T1, Protein deacetylase HDAC6 (Homo sapiens, UniProt Q9UBN7); assay: Inhibition of recombinant human HDAC6 using Boc-Lys (Ac)-AMC as substrate after 60 mins by fluorometric analysis
T1 sequence (Q9UBN7 whole entry): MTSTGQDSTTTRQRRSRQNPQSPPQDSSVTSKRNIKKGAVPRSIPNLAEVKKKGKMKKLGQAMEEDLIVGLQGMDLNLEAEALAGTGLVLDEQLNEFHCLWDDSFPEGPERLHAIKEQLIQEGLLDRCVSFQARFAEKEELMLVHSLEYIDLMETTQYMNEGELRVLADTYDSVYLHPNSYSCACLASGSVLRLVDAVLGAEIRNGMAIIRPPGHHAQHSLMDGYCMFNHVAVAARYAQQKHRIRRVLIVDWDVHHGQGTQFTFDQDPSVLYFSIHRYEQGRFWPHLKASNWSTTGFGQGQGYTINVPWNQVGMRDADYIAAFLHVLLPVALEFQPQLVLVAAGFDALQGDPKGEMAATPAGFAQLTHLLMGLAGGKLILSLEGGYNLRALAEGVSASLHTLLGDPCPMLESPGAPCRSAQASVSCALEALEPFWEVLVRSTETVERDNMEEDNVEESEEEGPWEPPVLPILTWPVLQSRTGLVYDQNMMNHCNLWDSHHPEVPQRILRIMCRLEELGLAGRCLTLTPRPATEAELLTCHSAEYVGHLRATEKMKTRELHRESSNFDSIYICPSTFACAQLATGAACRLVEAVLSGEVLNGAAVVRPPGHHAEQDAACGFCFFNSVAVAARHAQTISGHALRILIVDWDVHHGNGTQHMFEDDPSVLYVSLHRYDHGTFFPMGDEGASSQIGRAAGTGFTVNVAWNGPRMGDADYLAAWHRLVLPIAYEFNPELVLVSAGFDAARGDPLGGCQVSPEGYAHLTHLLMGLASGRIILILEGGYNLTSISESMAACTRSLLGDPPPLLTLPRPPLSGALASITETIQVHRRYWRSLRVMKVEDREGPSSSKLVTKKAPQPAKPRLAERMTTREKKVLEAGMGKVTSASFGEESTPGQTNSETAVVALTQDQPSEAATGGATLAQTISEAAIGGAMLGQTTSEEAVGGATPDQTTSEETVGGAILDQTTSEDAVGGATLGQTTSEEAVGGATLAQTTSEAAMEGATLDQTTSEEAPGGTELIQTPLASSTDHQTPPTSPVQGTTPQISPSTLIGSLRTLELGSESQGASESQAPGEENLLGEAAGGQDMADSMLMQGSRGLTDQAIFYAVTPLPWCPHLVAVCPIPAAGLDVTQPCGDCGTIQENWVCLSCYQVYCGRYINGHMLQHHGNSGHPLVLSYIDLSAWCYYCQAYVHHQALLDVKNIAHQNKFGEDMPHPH

Histone deacetylase 8 = target: T2, Histone deacetylase 8 (Homo sapiens, UniProt Q9BY41); assay: Inhibition of recombinant human HDAC8 using Boc-Lys (Ac)-AMC as substrate after 60 mins by fluorometric analysis
T2 sequence (Q9BY41 whole entry): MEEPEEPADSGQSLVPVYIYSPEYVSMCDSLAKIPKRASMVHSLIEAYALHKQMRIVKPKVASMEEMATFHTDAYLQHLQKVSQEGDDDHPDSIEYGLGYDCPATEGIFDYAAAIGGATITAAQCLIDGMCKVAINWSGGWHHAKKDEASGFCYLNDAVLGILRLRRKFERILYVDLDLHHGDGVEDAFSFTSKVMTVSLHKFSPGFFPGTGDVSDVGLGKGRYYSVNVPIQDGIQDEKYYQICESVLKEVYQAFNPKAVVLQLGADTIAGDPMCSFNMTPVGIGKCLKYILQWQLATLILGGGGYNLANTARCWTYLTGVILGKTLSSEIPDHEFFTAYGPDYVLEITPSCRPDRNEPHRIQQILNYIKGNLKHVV

[10] = target: T3, Histone deacetylase (Homo sapiens) (UniProt Q13547+O15379+Q9UBN7+Q92769+Q9UQL6+Q8WUI4+Q9BY41+Q96DB2+P56524+Q9UKV0+Q969S8); assay: Inhibition of HDAC in human HCT116 cells assessed as increase in acetyl-alpha-tubulin expression after 48 hrs by immunoblotting analysis; assay type: cell-based; details: HCT-116
Summary of the method: (§2)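 HCT116 cells treated 48 h with compound, SAHA or vehicle. Lysates probed by immunoblot for acetyl-histone H3 and acetyl-α-tubulin, with β-actin as loading control. Relative levels by densitometric scanning; means ± SD of three experiments.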

[11] = target: T3, Histone deacetylase (Homo sapiens); assay: Inhibition of HDAC in human HCT116 cells assessed as increase in acetyl-histone H3 expression after 48 hrs by immunoblotting analysis; assay type: cell-based; details: HCT-116; summary of the method: as §2

With `COc1ccc(-c2nc(NC(=O)NCCCC(=O)NO)cc3c2[nH]c2ccccc23)cc1` the Activity (Mus musculus [1]) was “Non-toxic”, the Activity (Mus musculus [2]) was “Non-toxic” and the IC50 (Histone deacetylase) was 270 nM. The Activity (Mus musculus [3]) was “Non-toxic”, the IC50 (SW480) was 1160 nM and the Activity (HCT-116) was “Active”. The IC50 (LoVo) was 1630 nM, the Activity (Mus musculus [4]) was “Non-toxic” and the IC50 [5] was 940 nM. For the same molecule, the Activity (Mus musculus [6]) was “Non-toxic”, the survival at 14 day [7] was 50% and the survival at 14 day [8] was 90%. For the same molecule, the IC50 [9] was 34 nM, the IC50 (Histone deacetylase 8) was 160 nM and the inhibition [10] was “Dose-dependent effect”. The inhibition [11] was “Dose-dependent effect”.
